Measured values published in ChEMBL document CHEMBL1144782, “Isoindolo[2,1-a]quinoxaline derivatives, novel potent antitumor agents with dual inhibition of tubulin polymerization and topoisomerase I” (2008).

Assays:
[1] = test system: HOP-92; experiment: Antitumor activity against human HOP92 cells; format: functional; conditions: for TGI: read-out: pTGI (converted)
In short: (§1)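 Run by the NCI in its in vitro disease-oriented screen of about 60 human tumour cell lines. For each line it reports pGI50 (50% net growth inhibition), pTGI (total growth inhibition) and pLC50 (50% net cell death), each as –log molar concentration. Where an effect was not reached within the tested range, the highest tested concentration was used.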

[2] = test system: NCI-H522; experiment: Antitumor activity against human NCI-H522 cells; format: functional; conditions: for CC50: read-out: Log LC50 (the source's name) (converted); for TGI: read-out: pTGI (converted); in short: as §1
[3] = test system: COLO 205; experiment: Antitumor activity against human COLO205 cells; format: functional; conditions: for TGI: read-out: pTGI (converted); in short: as §1
[4] = test system: HCC 2998; experiment: Antitumor activity against human HCC2998 cells; format: functional; conditions: for TGI: read-out: pTGI (converted); in short: as §1
[5] = test system: HCT-116; experiment: Antitumor activity against human HCT116 cells; format: functional; conditions: for TGI: read-out: pTGI (converted); in short: as §1
[6] = test system: SF-268; experiment: Antitumor activity against human SF268 cells; format: functional; conditions: for CC50: read-out: Log LC50 (the source's name) (converted); for TGI: read-out: pTGI (converted); in short: as §1
[7] = test system: SF-539; experiment: Antitumor activity against human SF539 cells; format: functional; conditions: for TGI: read-out: pTGI (converted); in short: as §1
[8] = test system: SNB-75; experiment: Antitumor activity against human SNB75 cells; format: functional; conditions: Homo sapiens, SNB-75; for TGI: read-out: pTGI (converted); in short: as §1
[9] = test system: LOX IMVI; experiment: Antitumor activity against human LOXIMVI cells; format: functional; conditions: for TGI: read-out: pTGI (converted); in short: as §1
[10] = test system: M14; experiment: Antitumor activity against human M14 cells; format: functional; conditions: for CC50: read-out: Log LC50 (the source's name) (converted); for TGI: read-out: pTGI (converted); in short: as §1
[11] = test system: UACC-62; experiment: Antitumor activity against human UACC62 cells; format: functional; conditions: for TGI: read-out: pTGI (converted)
In short: (§2)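 NCI 60-cell-line screen. Parameters were GI50 (50% net growth inhibition), TGI and LC50, each reported as –log molar concentration. Where an effect was not reached within the tested range, the highest tested concentration was used in the calculation.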

[12] = test system: IGROV-1; experiment: Antitumor activity against human IGROV1 cells; format: functional; conditions: for CC50: read-out: Log LC50 (the source's name) (converted); for TGI: read-out: pTGI (converted); in short: as §1
[13] = test system: OVCAR-4; experiment: Antitumor activity against human OVCAR4 cells; format: functional; conditions: for TGI: read-out: pTGI (converted); in short: as §1
[14] = test system: SK-OV-3; experiment: Antitumor activity against human SKOV3 cells; format: functional; conditions: for TGI: read-out: pTGI (converted); in short: as §1
[15] = test system: CAKI-1; experiment: Antitumor activity against human CAKI1 cells; format: functional; conditions: for TGI: read-out: pTGI (converted); in short: as §1
[16] = molecular target: Tubulin (Sus scrofa) (UniProt P02554+P02550); experiment: Inhibition of pig brain tubulin polymerization
[17] = test system: MCF7; experiment: Cell viability against human MCF7 cells at 10 uM; format: functional
[18] = test system: SF-268; experiment: Cell viability against human SF268 cells at 10 uM; format: functional
[19] = test system: A549; experiment: Antitumor activity against human A549 cells; format: functional; conditions: for CC50: read-out: Log LC50 (the source's name) (converted); for TGI: read-out: pTGI (converted); in short: as §1
[20] = test system: SN12C; experiment: Antitumor activity against human SN12C cells; format: functional; conditions: for TGI: read-out: pTGI (converted); in short: as §1
[21] = test system: TK-10; experiment: Antitumor activity against human TK10 cells; format: functional; conditions: for CC50: read-out: Log LC50 (the source's name) (converted); for TGI: read-out: pTGI (converted); in short: as §2
[22] = test system: MCF7; experiment: Antitumor activity against human MCF7 cells; format: functional; conditions: for TGI: read-out: pTGI (converted); in short: as §1
[23] = Antitumor activity against human […] cells; format: functional; conditions: for TGI: read-out: pTGI (converted); in short: as §1
[24] = test system: T47D; experiment: Antitumor activity against human T47D cells; format: functional; conditions: for TGI: read-out: pTGI (converted); in short: as §2
[25] = test system: CCRF-CEM; experiment: Resistance index, Ratio of GI50 for human vinblastine-resistant CEM cells to GI50 for human CEM cells; format: functional

Chain of Tubulin (Sus scrofa) (P02550 whole entry, looked up): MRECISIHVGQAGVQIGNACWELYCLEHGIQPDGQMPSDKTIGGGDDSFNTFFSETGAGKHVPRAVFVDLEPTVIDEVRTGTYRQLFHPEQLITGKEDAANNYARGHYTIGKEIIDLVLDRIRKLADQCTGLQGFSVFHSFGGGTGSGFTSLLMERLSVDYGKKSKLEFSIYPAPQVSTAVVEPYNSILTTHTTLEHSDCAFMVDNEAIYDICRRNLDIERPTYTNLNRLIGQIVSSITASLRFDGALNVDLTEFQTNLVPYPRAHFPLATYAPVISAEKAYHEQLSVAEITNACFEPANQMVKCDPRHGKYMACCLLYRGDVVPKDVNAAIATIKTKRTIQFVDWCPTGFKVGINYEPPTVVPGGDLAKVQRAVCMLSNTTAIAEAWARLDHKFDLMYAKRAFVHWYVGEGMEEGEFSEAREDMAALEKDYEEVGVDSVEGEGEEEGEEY
Chain of Tubulin (Sus scrofa) (P02554 whole entry, looked up): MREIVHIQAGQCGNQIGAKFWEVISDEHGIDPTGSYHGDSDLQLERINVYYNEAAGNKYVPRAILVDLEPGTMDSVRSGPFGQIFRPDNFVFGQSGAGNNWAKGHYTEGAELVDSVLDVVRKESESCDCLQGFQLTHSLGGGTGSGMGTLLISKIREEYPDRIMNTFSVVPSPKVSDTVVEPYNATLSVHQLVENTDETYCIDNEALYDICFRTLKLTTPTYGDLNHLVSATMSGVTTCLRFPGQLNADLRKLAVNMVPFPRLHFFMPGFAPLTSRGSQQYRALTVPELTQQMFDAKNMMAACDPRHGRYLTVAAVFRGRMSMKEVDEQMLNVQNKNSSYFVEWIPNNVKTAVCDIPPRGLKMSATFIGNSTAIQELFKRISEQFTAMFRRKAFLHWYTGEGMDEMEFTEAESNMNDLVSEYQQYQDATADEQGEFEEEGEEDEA

O=c1[nH]c2cc(Cl)c(Cl)cc2n2cc3ccccc3c12
GI50 [1]: 18.2 µM | LC50 [1]: 66.1 µM | TGI [1]: 34.7 µM | GI50 [2]: 10.2 µM | CC50 [2]: 93.3 µM | TGI [2]: 30.9 µM | GI50 [3]: 29.5 µM | LC50 [3]: > 100 µM | TGI [3]: 39.8 µM | GI50 [4]: 0.813 µM | LC50 [4]: 43.7 µM | TGI [4]: 18.6 µM | GI50 [5]: 20.9 µM | LC50 [5]: 58.9 µM | TGI [5]: 35.5 µM | GI50 [6]: 24 µM | CC50 [6]: 75.9 µM | TGI [6]: 42.7 µM | GI50 [7]: 19.1 µM | LC50 (50% net cell kill) [7]: 81.3 µM | TGI [7]: 39.8 µM | GI50 [8]: 21.4 µM | LC50 [8]: > 100 µM | TGI [8]: 53.7 µM | GI50 [9]: 17.4 µM | LC50 (50% net cell kill) [9]: 56.2 µM | TGI [9]: 30.9 µM | GI50 [10]: 22.9 µM | CC50 [10]: 69.2 µM | TGI [10]: 39.8 µM | GI50 [11]: 16.6 µM | LC50 [11]: 55 µM | TGI [11]: 30.2 µM | GI50 [12]: 17.4 µM | CC50 [12]: 56.2 µM | TGI [12]: 30.9 µM | GI50 [13]: 20.4 µM | LC50 (50% net cell kill) [13]: > 100 µM | TGI [13]: 50.1 µM | GI50 [14]: 18.2 µM | LC50 (50% net cell kill) [14]: 61.7 µM | TGI [14]: 33.1 µM | GI50 [15]: 20.4 µM | LC50 [15]: 58.9 µM | TGI [15]: 34.7 µM | Activity [16]: > 10 µM | Activity [17]: 10% | Activity [18]: 13% | GI50 [19]: 19.1 µM | CC50 [19]: 63.1 µM | TGI [19]: 34.7 µM | GI50 [20]: 15.8 µM | LC50 [20]: 55 µM | TGI [20]: 29.5 µM | GI50 [21]: 16.6 µM | CC50 [21]: 55 µM | TGI [21]: 30.2 µM | GI50 [22]: 21.4 µM | LC50 (50% net cell kill) [22]: 72.4 µM | TGI [22]: 39.8 µM | GI50 [23]: 17.4 µM | LC50 [23]: 61.7 µM | TGI [23]: 32.4 µM | GI50 [24]: 30.9 µM | LC50 [24]: > 100 µM | TGI [24]: 75.9 µM | RatioGI50 [25]: 0.86

Cc1cc2[nH]c(=O)c3c4ccccc4cn3c2cc1C
GI50 [1]: 15.5 µM | LC50 [1]: 58.9 µM | TGI [1]: 30.2 µM | GI50 [2]: 14.5 µM | CC50 [2]: 66.1 µM | TGI [2]: 30.9 µM | GI50 [3]: 15.1 µM | LC50 [3]: > 100 µM | TGI [3]: > 100 µM | GI50 [4]: 4.07 µM | LC50 [4]: 50.1 µM | TGI [4]: 16.6 µM | GI50 [5]: 1.58 µM | LC50 [5]: 6.17 µM | TGI [5]: 3.09 µM | GI50 [6]: 15.5 µM | CC50 [6]: 69.2 µM | TGI [6]: 32.4 µM | GI50 [7]: 11.2 µM | LC50 (50% net cell kill) [7]: 64.6 µM | TGI [7]: 26.9 µM | GI50 [8]: 15.5 µM | LC50 [8]: 58.9 µM | TGI [8]: 30.2 µM | GI50 [9]: 2.04 µM | LC50 (50% net cell kill) [9]: 7.94 µM | TGI [9]: 3.98 µM | GI50 [10]: 13.5 µM | CC50 [10]: 52.5 µM | TGI [10]: 26.9 µM | GI50 [11]: 16.6 µM | LC50 [11]: 60.3 µM | TGI [11]: 31.6 µM | GI50 [12]: 12.3 µM | CC50 [12]: 57.5 µM | TGI [12]: 26.9 µM | GI50 [13]: 13.5 µM | LC50 (50% net cell kill) [13]: 56.2 µM | TGI [13]: 27.5 µM | GI50 [14]: 18.2 µM | LC50 (50% net cell kill) [14]: 64.6 µM | TGI [14]: 34.7 µM | GI50 [15]: 5.37 µM | LC50 [15]: 49 µM | TGI [15]: 17.8 µM | Activity [16]: > 10 µM | Activity [17]: 0% | Activity [18]: 0% | GI50 [19]: 14.8 µM | CC50 [19]: 95.5 µM | TGI [19]: 38 µM | GI50 [20]: 6.03 µM | LC50 [20]: 56.2 µM | TGI [20]: 20.4 µM | GI50 [21]: 20 µM | CC50 [21]: 58.9 µM | TGI [21]: 33.9 µM | GI50 [22]: 11.7 µM | LC50 (50% net cell kill) [22]: > 100 µM | TGI [22]: > 100 µM | GI50 [23]: 8.32 µM | LC50 [23]: 60.3 µM | TGI [23]: 23.4 µM | GI50 [24]: 15.5 µM | LC50 [24]: > 100 µM | TGI [24]: 50.1 µM | RatioGI50 [25]: 0.97
